# Measured values taken from PMC3359464 (Medicinal Chemistry Research, 2011).
# Residues, ends and D or L forms follow the SMILES beside them.
# What was measured:
# DPP IV = experiment: Degradation rates of EMs by purified DPP IV with and without inhibitors; assay type: biochemical
# Summary of the method: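 Commercial purified DPP IV at 0.002 mg protein/ml incubated with endomorphin and test compound (1 mM solutions in 50 mM Tris–HCl, pH 7.4) at 37°C for 0, 7.5, 15, 22.5 and 30 min. Stopped on ice with 1 M HCl, centrifuged, RP-HPLC on C18 (0.1% TFA/acetonitrile gradient). k from linear regression of ln(A/A0) versus time; % inhibition from k with and without inhibitor. Three experiments in duplicate; mean ± SEM.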
# APM [1] = molecular target: T1, APM (Sus scrofa, UniProt P15145); experiment: Degradation rates of EMs by purified APM with and without inhibitors; assay type: biochemical
# T1 sequence (P15145 2-963): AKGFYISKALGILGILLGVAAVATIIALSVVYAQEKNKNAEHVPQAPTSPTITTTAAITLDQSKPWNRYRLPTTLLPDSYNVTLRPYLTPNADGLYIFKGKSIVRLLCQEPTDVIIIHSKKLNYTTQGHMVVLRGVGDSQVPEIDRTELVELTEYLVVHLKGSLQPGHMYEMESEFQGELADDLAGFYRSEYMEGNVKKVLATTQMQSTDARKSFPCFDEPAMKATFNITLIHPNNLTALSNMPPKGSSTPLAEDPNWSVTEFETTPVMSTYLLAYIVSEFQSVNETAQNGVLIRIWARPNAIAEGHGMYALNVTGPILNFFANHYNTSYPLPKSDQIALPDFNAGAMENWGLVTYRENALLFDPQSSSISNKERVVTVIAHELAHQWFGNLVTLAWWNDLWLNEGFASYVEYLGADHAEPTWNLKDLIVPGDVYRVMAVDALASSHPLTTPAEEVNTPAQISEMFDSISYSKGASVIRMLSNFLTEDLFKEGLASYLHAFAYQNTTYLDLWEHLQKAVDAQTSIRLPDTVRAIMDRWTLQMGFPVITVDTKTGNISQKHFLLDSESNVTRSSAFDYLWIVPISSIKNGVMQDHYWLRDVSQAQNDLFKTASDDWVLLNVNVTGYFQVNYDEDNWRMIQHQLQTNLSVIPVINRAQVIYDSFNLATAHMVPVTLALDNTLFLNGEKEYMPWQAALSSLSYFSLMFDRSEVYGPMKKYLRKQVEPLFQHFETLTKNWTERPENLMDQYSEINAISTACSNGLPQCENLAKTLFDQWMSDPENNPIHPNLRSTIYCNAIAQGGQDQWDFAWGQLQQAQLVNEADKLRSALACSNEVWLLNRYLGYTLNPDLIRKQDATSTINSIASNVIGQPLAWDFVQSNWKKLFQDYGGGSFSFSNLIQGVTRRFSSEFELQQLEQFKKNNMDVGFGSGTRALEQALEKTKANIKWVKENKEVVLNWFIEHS
# APM [2] = molecular target: T2, APM (Sus scrofa, UniProt P15145, species not given); experiment: as above; assay type: biochemical; conditions: purified APM (commercially available enzyme), pH 7.4
# T2 sequence (P15145 2-963): T1 sequence (P15145 2-963)
# [3] = test system: rat spinal cord homogenate; conditions: ref Sugimoto-Watanabe et al., [1999]; cited from earlier work
# [4] = Blood-brain barrier crossing; assay type: in vivo; conditions: preliminary results
# [5] = substrate EM-1, 37°C, 0-30 min, Tris-HCl pH 7.4
# [6] = substrate EM-2, 37°C, 0-30 min, Tris-HCl pH 7.4
compound,measurement,setting,value
"NC(=O)[C@H](Cc1ccccc1)NC(=O)[C@H](Cc1c[nH]c2ccccc12)NC(=O)[C@@H]1CCCN1C(=O)[C@@H](N)Cc1ccc(O)cc1 [EM-1, Tyr-Pro-Trp-Phe-NH2]",half-life,"DPP IV; purified DPP IV (commercially available enzyme), pH 7.4",16.7 ± 0.52 min
same,Resistance to DPP IV relative to EM-2,DPP IV; without inhibitor,about 1.5 times
same,"100 × k, degradation rate of EM-1 by DPP IV alone","DPP IV; without inhibitor, 37°C",4.12 ± 0.2 min⁻¹
same,"100 × k, degradation rate of EM-1 by APM alone","APM [1]; without inhibitor, 37°C",3.51 ± 0.09 min⁻¹
same,half-life,APM [2],19.7 ± 0.5 min
"CCCCC[C@H](CC(=O)NO)C(=O)N[C@H](C(=O)N1CCC[C@H]1CO)C(C)C [Actinonin, actinonin]","100 × k, degradation rate of EM-1 by APM in the presence of inhibitor",APM [1]; [5],1.88 ± 0.09 min⁻¹
same,"100 × k, degradation rate of EM-2 by APM in the presence of inhibitor",APM [1]; [6],1.50 ± 0.05 min⁻¹
same,Effect on EM-1 degradation in rat spinal cord homogenate,[3],significantly blocked EM-1 degradation
"C[C@H](NC(=O)[C@@H]1CCCN1C(=O)[C@@H](N)Cc1ccc(O)cc1)C(N)=O [EMDB-2, Tyr-Pro-Ala-NH2] (H-Tyr-Pro-Ala-NH2; N-terminus assumed)",Crossing of the blood-brain barrier,[4],do not cross the blood–brain barrier
Ile-Pro-Ile [Diprotin A],"100 × k, degradation rate of EM-1 by DPP IV in the presence of inhibitor",DPP IV; [5],0.13 ± 0.01 min⁻¹
same,"100 × k, degradation rate of EM-2 by DPP IV in the presence of inhibitor",DPP IV; [6],0.18 ± 0.01 min⁻¹
